Laboratory results: ChEMBL document CHEMBL1155302, “Crystal structure, antitumour and antimetastatic activities of disubstituted fused 1,2,4-triazinones” (Bioorg Med Chem Lett, 2009)

Tests used:
RPMI-8226 [1] = test: Antitumor activity against human RPMI8226 cells assessed as cell viability at 100 uM after 24 hrs by MTT assay relative to control; format: functional; details: RPMI-8226, 24 h, read-out: Activity
Outline: (§1)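 RPMI 8226 peripheral blood myeloma cells were treated with 1, 50 or 100 µM compound (DMSO stock diluted into medium) for 24 h. Viability was measured by MTT reduction (SDI test), with solubilized formazan read at 570 nm. Results are % of medium-alone control, mean SD of at least three independent measurements.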

[2] = Cytotoxicity against human HSF cells assessed as cell viability at 1 uM after 24 hrs by MTT assay relative to control; format: cell-based; details: read-out: Activity
Outline: (§2)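 Primary skin fibroblasts were obtained by trypsinizing a healthy forearm skin fragment and grown in DMEM with 10% FBS, penicillin and streptomycin at 37 °C, 5% CO2. Cells were plated at 1 × 10⁵ per well to confluence, then exposed for 24 h to 1, 50 or 100 µM compound diluted from DMSO. MTT viability was read at 570 nm as % of medium control, mean SD of at least three independent measurements.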

RPMI-8226 [3] = test: Antitumor activity against human RPMI8226 cells assessed as cell viability at 1 uM after 24 hrs by MTT assay relative to control; format: functional; details: RPMI-8226, 24 h, read-out: Activity; outline: as §1
[4] = Cytotoxicity against human HSF cells assessed as cell viability at 50 uM after 24 hrs by MTT assay relative to control; format: cell-based; details: read-out: Activity; outline: as §2
[5] = Cytotoxicity against human HSF cells assessed as cell viability at 100 uM after 24 hrs by MTT assay relative to control; format: cell-based; details: read-out: Activity; outline: as §2
RPMI-8226 [6] = test: Antitumor activity against human RPMI8226 cells assessed as cell viability at 50 uM after 24 hrs by MTT assay relative to control; format: functional; details: RPMI-8226, 24 h, read-out: Activity; outline: as §1
[7] = Antimetastatic activity against human HeLaB cells assessed as inhibition of cell motility at 25 uM after 24 hrs relative to control; format: functional; design: scale not given: the % may be the effect or the level left
Outline: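 HeLa B cervix carcinoma cells were exposed to 25 µM compound or to culture medium alone for 24 h in a wound-migration (cell motility) assay. Cells migrating into the wound area were scored, and motility was expressed as % of the medium-only control (100%).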

SMILES | viability at 100 µM (RPMI-8226 [1]) | viability at 24 h, 1 µM [2] | viability at 1 µM (RPMI-8226 [3]) | viability at 24 h, 50 µM [4] | viability at 24 h, 100 µM [5] | viability at 50 µM (RPMI-8226 [6]) | Activity [7]
O=c1c(-c2ccccc2)nnc2n1CCN2c1cc(Cl)ccc1Cl | 41% | 87% | 109% | 31% | 17% | 43% | 103%
O=c1c(-c2ccccc2)nnc2n1CCN2c1cccc(Cl)c1 | 60% | 108% | 105% | 85% | 88% | 70% | 52%
Cc1cccc(N2CCn3c2nnc(-c2ccccc2)c3=O)c1 | 71% | 100% | 107% | 94% | 88% | 79% | 68%
COc1ccc(N2CCn3c2nnc(-c2ccccc2)c3=O)cc1 | 43% | 88% | 106% | 64% | 73% | 57% | 59%
O=c1c(-c2ccccc2)nnc2n1CCN2c1ccc(Cl)cc1 | 39% | 104% | 101% | 96% | 102% | 56% | 50%
O=c1c(-c2ccccc2)nnc2n1CCN2c1ccc(Cl)c(Cl)c1 | 58% | 93% | 108% | 48% | 47% | 69% | 90%
O=c1c(-c2ccccc2)nnc2n1CCN2c1ccccc1Cl | 101% | 108% | 103% | 104% | 104% | 103% | 59%
